Assay results: ChEMBL document CHEMBL3259639, “RE12 derivatives displaying Vaccinia H1-related phosphatase (VHR) inhibition in the presence of detergent and their anti-proliferative activity against HeLa cells” (Bioorg Med Chem, 2014)
Activity calls are given as the source filed them. No cut-off for these calls is given here.

Tests used:
HeLa [1] = test: Antiproliferative activity against human HeLa cells at 30 uM after 48 hrs incubation by Alamar Blue assay; assay type: functional, cell-based
Summary of the method: (§1)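 HeLa cells plated at 3 x 10^3 cells/well, treated 48 h at a single concentration (20 or 30 µM as per line); viability by Alamar Blue added for 3 h at 37 °C, 5% CO2, fluorescence at 530 nm ex/590 nm em; percent inhibition of proliferation.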

HeLa [2] = test: Antiproliferative activity against human HeLa cells at 20 uM after 48 hrs incubation by Alamar Blue assay; assay type: functional, cell-based; summary of the method: as §1
[3] = target: T1, Dual specificity protein phosphatase 3 (Homo sapiens, UniProt P51452); test: Inhibition of Vaccinia H1-related phosphatase (unknown origin) by fluorescence emission assay in presence of 0.001% NP-40
Target sequence in this assay (P51452 whole entry): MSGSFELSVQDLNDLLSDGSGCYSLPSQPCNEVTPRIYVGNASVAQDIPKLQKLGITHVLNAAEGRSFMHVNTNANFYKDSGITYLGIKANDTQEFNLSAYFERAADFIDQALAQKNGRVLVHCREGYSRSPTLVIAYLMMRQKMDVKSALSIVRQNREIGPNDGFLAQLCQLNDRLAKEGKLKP

[4] = target: T1, Dual specificity protein phosphatase 3; test: Inhibition of Vaccinia H1-related phosphatase (unknown origin) by fluorescence emission assay
Summary of the method: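 Purified VHR (22 ng) preincubated with or without compound 30 min at 37 °C in 50 mM succinate, 1 mM EDTA, 150 mM NaCl, 1 mM DTT, pH 6.0, 0.001% NP-40; reaction begun with 10 µM O-methylfluorescein phosphate, 10 min at 37 °C; product fluorescence at 485 nm ex/530 nm em; IC50 from sigmoid dose-response curve.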
Target sequence in this assay (P51452 whole entry): as above

[5] = target: T1, Dual specificity protein phosphatase 3; conditions: 100 uM
Target sequence in this assay (P51452 whole entry, looked up): as the sequence (P51452 whole entry) above

HeLa [6] = test: Antiproliferative activity against human HeLa cells after 48 hrs incubation by Alamar Blue assay; assay type: functional, cell-based
Summary of the method: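 HeLa cells seeded at 3 x 10^3 cells/well, exposed to compounds for 48 h; Alamar Blue then added and incubated 3 h at 37 °C, 5% CO2; fluorescence read at 530 nm excitation/590 nm emission. IC50 taken from sigmoid dose-response curve.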

Compound	inhibition (HeLa [1])	inhibition (HeLa [2])	further results
Cc1cccc(CN/C(CCCCc2ccccc2OCc2ccc(Cl)cc2)=C2\C(=O)OC(CO)C2=O)c1 (stereo unspecified)	Active	Active	
Cc1cccc(CN/C(CCCCc2ccccc2OCc2cccc(Cl)c2)=C2\C(=O)OC(CO)C2=O)c1 (stereo unspecified)	Active	Active	
CCCCCCCCCCCCCCC/C(NCc1cccc(C)c1)=C1/C(=O)OC(CO)C1=O (stereo unspecified)	Active	Active	IC50 [3]: > 100 µM; IC50 [4]: 1.6 µM; inhibition [5]: inactive
Cc1cccc(CN/C(CCCCc2ccc(OCc3ccc(Cl)cc3)cc2)=C2\C(=O)OC(CO)C2=O)c1 (stereo unspecified)	Active		
Cc1cccc(CN/C(CCCCc2ccccc2OCc2ccccc2)=C2\C(=O)OC(CO)C2=O)c1 (stereo unspecified)	Active	Active	
Cc1cccc(CN/C(CCCCc2cccc(OCc3ccc(Cl)cc3)c2)=C2\C(=O)OC(CO)C2=O)c1 (stereo unspecified)	Active	Active	
Cc1cccc(CN/C(CCCCc2ccc(OCc3cccc(Cl)c3)cc2)=C2\C(=O)OC(CO)C2=O)c1 (stereo unspecified)			IC50 (HeLa [6]): 7.8 µM
Cc1cccc(CN/C(CCCCc2ccccc2OCc2ccc(C(F)(F)F)cc2)=C2\C(=O)OC(CO)C2=O)c1 (stereo unspecified)	Active	Active	
Cc1cccc(CN/C(CCCCc2cccc(OCc3cccc(Cl)c3)c2)=C2\C(=O)OC(CO)C2=O)c1 (stereo unspecified)	Active	Active	
Cc1cccc(CN/C(CCCCc2cccc(OCc3ccccc3Cl)c2)=C2\C(=O)OC(CO)C2=O)c1 (stereo unspecified)	Active	Active	
Cc1cccc(CN/C(CCCCc2ccccc2OCc2ccc([N+](=O)[O-])cc2)=C2\C(=O)OC(CO)C2=O)c1 (stereo unspecified)	Active	Active	
Cc1cccc(CN/C(CCCCc2ccccc2OCc2ccccc2Cl)=C2\C(=O)OC(CO)C2=O)c1 (stereo unspecified)	Active	Active	
Cc1cccc(CN/C(CCCCc2ccc(OCc3ccccc3Cl)cc2)=C2\C(=O)OC(CO)C2=O)c1 (stereo unspecified)			IC50 (HeLa [6]): 10.6 µM
